# According to ChEMBL document CHEMBL3091449, “Synthesis and antimicrobial profile of N-substituted imidazolium oximes and their monoquaternary salts against multidrug resistant bacteria” (2013):
# Assays:
# Format in all cases: functional
# [1] = system: Pseudomonas aeruginosa; test: Ratio of gentamicin MIC to compound MIC for Pseudomonas aeruginosa FNSST 982
# [2] = system: Stenotrophomonas maltophilia; test: Antibacterial activity against […] expressing Stenotrophomonas maltophilia isolate 125 after 18 to 24 hrs by two-fold broth microdilution assay
# Outline: (§1)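 CLSI two-fold broth microdilution was used. Compounds were dissolved in DMSO, brought to 10 mg/mL in medium, then serially diluted in Mueller Hinton broth over 400–0.09 µg/mL. Overnight MHB cultures were diluted to 10^6 CFU/mL, and 10 µL was added per well. Plates were incubated 18–24 h at 37 °C, then 0.2 mg/mL INT was added for 30 min at 37 °C. MIC was the lowest concentration with no visible growth or pink colour, triplicate.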
# [3] = system: Staphylococcus aureus; test: Antibacterial activity against Staphylococcus aureus ATCC 25923 assessed as diameter of zone of inhibition at 250 ug/disc after 24 hrs by disc diffusion method; conditions: ATCC 25923, 24 h, read-out: DIZ
# Outline: (§2)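 Bacteria were grown overnight at 37 °C in TSB to about 10^6 cfu/mL, and 100 µL was spread on Mueller Hinton agar. Sterile 6 mm discs were each loaded with 25 µL of a 10 mg/mL stock in 96% ethanol, giving 250 µg/disc. Ethanol served as the negative control. Plates were incubated 24 h at 37 °C. Inhibition zone diameter was measured including the disc, in triplicate, as mean ± SE.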
# [4] = system: Clostridium perfringens; test: Antibacterial activity against Clostridium perfringens FNSST 4999 after 18 to 24 hrs by two-fold broth microdilution assay
# Outline: (§3)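 CLSI two-fold broth microdilution. Compounds dissolved in DMSO, 10 mg/mL stock, serially diluted to 400–0.09 µg/mL in Mueller Hinton broth. Wells inoculated with 10^6 CFU/mL bacteria and incubated 18–24 h at 37 °C. 0.2 mg/mL INT added for 30 min. MIC taken as the lowest concentration with no visible growth or pink colour. Triplicate.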
# [5] = system: Klebsiella pneumoniae; test: Antibacterial activity against Klebsiella pneumoniae FNSST 011 assessed as diameter of zone of inhibition at 250 ug/disc after 24 hrs by disc diffusion method; conditions: FNSST 011, 24 h, read-out: DIZ; outline: as §2
# [6] = system: Enterococcus faecalis; test: Antibacterial activity against Enterococcus faecalis ATCC 29212 assessed as diameter of zone of inhibition at 250 ug/disc after 24 hrs by disc diffusion method; conditions: ATCC 29212, 24 h, read-out: DIZ; outline: as §2
# [7] = system: Escherichia coli; test: Ratio of gentamicin MIC to compound MIC for Escherichia coli FNSST 982
# [8] = system: Aeromonas hydrophila; test: Ratio of gentamicin MIC to compound MIC for Aeromonas hydrophila FNSST 014
# [9] = system: Escherichia coli; test: Antibacterial activity against […] expressing Escherichia coli isolate 235 after 18 to 24 hrs by two-fold broth microdilution assay; outline: as §3
# [10] = system: Aeromonas caviae; test: Antibacterial activity against […] expressing Aeromonas caviae isolate 258 after 18 to 24 hrs by two-fold broth microdilution assay; outline: as §1
# [11] = system: Pseudomonas aeruginosa; test: Antibacterial activity against Pseudomonas aeruginosa FNSST 982 after 18 to 24 hrs by two-fold broth microdilution assay; outline: as §1
# [12] = system: Enterobacter cloacae; test: Antibacterial activity against TEM-1/CTX-M-15 expressing Enterobacter cloacae isolate 62 after 18 to 24 hrs by two-fold broth microdilution assay
# [13] = system: Candida albicans; test: Antifungal activity against Candida albicans ATCC 10231 assessed as diameter of zone of inhibition at 250 ug/disc after 48 hrs by disc diffusion method; conditions: ATCC 10231, 48 h, read-out: DIZ
# Outline: (§4)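 Fungi were grown overnight at 30 °C in Sabouraud dextrose broth to 10^4 cfu/mL, and 100 µL was spread on Sabouraud dextrose agar. 6 mm discs carried 250 µg (25 µL of a 10 mg/mL stock in 96% ethanol), with ethanol as the negative control. Incubation was at 30 °C for 48 h (yeast) or 72 h (molds). Zone diameter was read including the disc, in triplicate, mean ± SE.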
# [14] = system: Acinetobacter baumannii; test: Antibacterial activity against SIM-1 expressing Acinetobacter baumannii isolate 170 after 18 to 24 hrs by two-fold broth microdilution assay; outline: as §3
# [15] = system: Escherichia coli; test: Antibacterial activity against TEM-1/SHV-12 expressing Escherichia coli isolate 237 after 18 to 24 hrs by two-fold broth microdilution assay; outline: as §3
# [16] = system: Aeromonas hydrophila; test: Antibacterial activity against TEM-1/SHV-12 expressing Aeromonas hydrophila isolate 268 after 18 to 24 hrs by two-fold broth microdilution assay; outline: as §1
# [17] = system: Acinetobacter baumannii; test: Ratio of meropenem MIC to compound MIC for Acinetobacter baumannii isolate 170
# [18] = system: Pseudomonas aeruginosa; test: Antibacterial activity against GIM-1 expressing Pseudomonas aeruginosa isolate 197 after 18 to 24 hrs by two-fold broth microdilution assay; outline: as §1
# [19] = system: Klebsiella pneumoniae; test: Ratio of gentamicin MIC to compound MIC for Klebsiella pneumoniae FNSST 011
# [20] = system: Klebsiella pneumoniae; test: Antibacterial activity against Klebsiella pneumoniae FNSST 011 after 18 to 24 hrs by two-fold broth microdilution assay; outline: as §1
# [21] = system: Aeromonas hydrophila; test: Antibacterial activity against Aeromonas hydrophila FNSST 014 assessed as diameter of zone of inhibition at 250 ug/disc after 24 hrs by disc diffusion method; conditions: FNSST 014, 24 h, read-out: DIZ; outline: as §2
# [22] = system: Kluyvera intermedia; test: Antibacterial activity against TEM-1/SHV-12/[…] expressing Enterobacter intermedius isolate 243 after 18 to 24 hrs by two-fold broth microdilution assay; outline: as §1
# [23] = system: Klebsiella pneumoniae; test: Antibacterial activity against TEM-1/SHV-12 expressing Klebsiella pneumoniae isolate 303 after 18 to 24 hrs by two-fold broth microdilution assay; outline: as §1
# [24] = system: Aeromonas hydrophila; test: Antibacterial activity against Aeromonas hydrophila FNSST 014 after 18 to 24 hrs by two-fold broth microdilution assay; outline: as §1
# [25] = system: Acinetobacter baumannii; test: Ratio of imipenem MIC to compound MIC for Acinetobacter baumannii isolate 170
# [26] = system: Escherichia coli; test: Antibacterial activity against Escherichia coli FNSST 982 assessed as diameter of zone of inhibition at 250 ug/disc after 24 hrs by disc diffusion method; conditions: FNSST 982, 24 h, read-out: DIZ; outline: as §2
# [27] = system: Escherichia coli; test: Antibacterial activity against Escherichia coli FNSST 982 after 18 to 24 hrs by two-fold broth microdilution assay; outline: as §1
# [28] = system: Aeromonas caviae; test: Antibacterial activity against TEM-1/CTX-M-15 expressing Aeromonas caviae isolate 260 after 18 to 24 hrs by two-fold broth microdilution assay; outline: as §1
# [29] = system: Pseudomonas aeruginosa; test: Antibacterial activity against Pseudomonas aeruginosa FNSST 982 assessed as diameter of zone of inhibition at 250 ug/disc after 24 hrs by disc diffusion method; conditions: FNSST 982, 24 h, read-out: DIZ; outline: as §2
# [30] = system: Enterococcus faecalis; test: Antibacterial activity against Enterococcus faecalis ATCC 29212 after 18 to 24 hrs by two-fold broth microdilution assay; outline: as §1
# [31] = system: Staphylococcus aureus; test: Antibacterial activity against Staphylococcus aureus ATCC 25923 after 18 to 24 hrs by two-fold broth microdilution assay; outline: as §1
# [32] = system: Pseudomonas aeruginosa; test: Ratio of imipenem MIC to compound MIC for Pseudomonas aeruginosa isolate 197
# [33] = system: Talaromyces funiculosus; test: Antifungal activity against Penicillium funiculosum FNSST 3724 assessed as diameter of zone of inhibition at 250 ug/disc after 72 hrs by disc diffusion method; conditions: FNSST 3724, 72 h, read-out: DIZ; outline: as §4
# [34] = system: Bacillus cereus; test: Antibacterial activity against Bacillus cereus ATCC 11778 after 18 to 24 hrs by two-fold broth microdilution assay; outline: as §1
# [35] = system: Aspergillus fumigatus; test: Antifungal activity against Aspergillus fumigatus FNSST 3833 assessed as diameter of zone of inhibition at 250 ug/disc after 72 hrs by disc diffusion method; conditions: FNSST 3833, 72 h, read-out: DIZ; outline: as §4
# [36] = system: Clostridium perfringens; test: Antibacterial activity against Clostridium perfringens FNSST 4999 assessed as diameter of zone of inhibition at 250 ug/disc after 24 hrs by disc diffusion method; conditions: FNSST 4999, 24 h, read-out: DIZ
# Outline: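 Disc diffusion per CLSI: 100 µL of 10^6 cfu/mL bacterial suspension spread on Mueller Hinton agar. 6 mm discs loaded with 25 µL of 10 mg/mL compound stock in 96% ethanol (250 µg/disc); ethanol as negative control. Incubated 24 h at 37 °C. Inhibition zone diameter measured in mm including the disc, triplicate, reported as mean ± SE.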
# [37] = system: Pseudomonas aeruginosa; test: Ratio of meropenem MIC to compound MIC for Pseudomonas aeruginosa isolate 197
# [38] = system: Escherichia coli; test: Antibacterial activity against […] expressing Escherichia coli isolate 4024 after 18 to 24 hrs by two-fold broth microdilution assay; outline: as §3
# [39] = system: Enterobacter cloacae; test: Antibacterial activity against CTX-15 expressing Enterobacter cloacae isolate 51 after 18 to 24 hrs by two-fold broth microdilution assay
# [40] = system: Enterobacter cloacae; test: Antibacterial activity against TEM-1/SHV-12 expressing Enterobacter cloacae isolate 306 after 18 to 24 hrs by two-fold broth microdilution assay
# [41] = system: Bacillus cereus; test: Antibacterial activity against Bacillus cereus ATCC 11778 assessed as diameter of zone of inhibition at 250 ug/disc after 24 hrs by disc diffusion method; conditions: ATCC 11778, 24 h, read-out: DIZ; outline: as §2
structure (smiles),measurement,setting,value
O/N=C/c1n(Cc2ccccc2)cc[n+]1-c1ccc(F)cc1.[Br-],Ratio,[1],2.5
same,MIC,[2],12.5 µg/mL
same,zone of inhibition at 250 µg/disc,[3],19.9 mm
same,MIC,[4],25 µg/mL
same,zone of inhibition at 250 µg/disc,[5],14.7 mm
same,zone of inhibition at 250 µg/disc,[6],19.6 mm
same,Ratio,[7],2.5
same,Ratio,[8],2.5
same,MIC,[9],6.25 µg/mL
same,MIC,[10],12.5 µg/mL
same,MIC,[11],25 µg/mL
same,MIC,[12],6.25 µg/mL
same,zone of inhibition at 250 µg/disc,[13],21.9 mm
same,MIC,[14],0.78 µg/mL
same,MIC,[15],3.12 µg/mL
same,MIC,[16],12.5 µg/mL
same,Ratio,[17],20
same,MIC,[18],0.39 µg/mL
same,Ratio,[19],2.5
same,MIC,[20],1.56 µg/mL
same,zone of inhibition at 250 µg/disc,[21],16.5 mm
same,MIC,[22],6.25 µg/mL
same,MIC,[23],12.5 µg/mL
same,MIC,[24],12.5 µg/mL
same,Ratio,[25],20
same,zone of inhibition at 250 µg/disc,[26],15.3 mm
same,MIC,[27],12.5 µg/mL
same,MIC,[28],12.5 µg/mL
same,zone of inhibition at 250 µg/disc,[29],15.9 mm
same,MIC,[30],6.25 µg/mL
same,MIC,[31],6.25 µg/mL
same,Ratio,[32],20
same,zone of inhibition at 250 µg/disc,[33],17.9 mm
same,MIC,[34],6.25 µg/mL
same,zone of inhibition at 250 µg/disc,[35],19.4 mm
same,zone of inhibition at 250 µg/disc,[36],11.4 mm
same,Ratio,[37],20
same,MIC,[38],1.56 µg/mL
same,MIC,[39],6.25 µg/mL
same,MIC,[40],6.25 µg/mL
same,zone of inhibition at 250 µg/disc,[41],18.3 mm
O/N=C/c1n(Cc2ccccc2)cc[n+]1-c1ccccc1.[Br-],zone of inhibition at 250 µg/disc,[3],12.5 mm
same,MIC,[4],25 µg/mL
same,zone of inhibition at 250 µg/disc,[5],15.5 mm
same,zone of inhibition at 250 µg/disc,[6],13.3 mm
same,Ratio,[7],10
same,MIC,[11],25 µg/mL
same,zone of inhibition at 250 µg/disc,[13],18.1 mm
same,MIC,[20],31.2 µg/mL
same,zone of inhibition at 250 µg/disc,[21],15.3 mm
same,MIC,[24],25 µg/mL
same,zone of inhibition at 250 µg/disc,[26],12.3 mm
same,MIC,[27],3.12 µg/mL
same,zone of inhibition at 250 µg/disc,[29],14.9 mm
same,MIC,[30],25 µg/mL
same,MIC,[31],12.5 µg/mL
same,zone of inhibition at 250 µg/disc,[33],17.4 mm
same,MIC,[34],25 µg/mL
same,zone of inhibition at 250 µg/disc,[35],20.8 mm
same,zone of inhibition at 250 µg/disc,[36],16.6 mm
same,zone of inhibition at 250 µg/disc,[41],15 mm
O/N=C/c1nccn1Cc1ccccc1,Ratio,[1],5
same,zone of inhibition at 250 µg/disc,[3],10.8 mm
same,MIC,[4],50 µg/mL
same,zone of inhibition at 250 µg/disc,[5],15.8 mm
same,zone of inhibition at 250 µg/disc,[6],14.9 mm
same,MIC,[11],12.5 µg/mL
same,zone of inhibition at 250 µg/disc,[13],17.2 mm
same,MIC,[20],25 µg/mL
same,zone of inhibition at 250 µg/disc,[21],10.1 mm
same,MIC,[24],25 µg/mL
same,zone of inhibition at 250 µg/disc,[26],17.3 mm
same,MIC,[27],25 µg/mL
same,zone of inhibition at 250 µg/disc,[29],17.9 mm
same,MIC,[30],6.25 µg/mL
same,MIC,[31],6.25 µg/mL
same,zone of inhibition at 250 µg/disc,[33],17.6 mm
same,MIC,[34],6.25 µg/mL
same,zone of inhibition at 250 µg/disc,[35],11.5 mm
same,zone of inhibition at 250 µg/disc,[36],15.9 mm
same,zone of inhibition at 250 µg/disc,[41],17.5 mm
